From ChEMBL document CHEMBL5724801, “EUbOPEN Chemogenomics Library - Multiplex” (2024)
“And” between values parts separate entries of the source, which are not always exact repeats. Identical values can stand only once.

Tested on: U2OS
Assay: Multiplex assay against U2OS
Type: toxicity, cell-based
Conditions: human
In short: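 Cells stained live at seeding with Hoechst33342, BioTracker Green Microtubule Cytoskeleton Dye, MitoTracker Red and Annexin V Alexa Fluor 680 were imaged on a CQ1 microscope at 37°C and 5% CO2 after compound addition. Their classification by CellPathfinder machine-learning gating ran from Hoechst high-intensity objects versus normal cells, to healthy, pyknosed or fragmented nuclei among normal cells, to mitotic or apoptotic among pyknosed cells. Tubulin, mitochondrial-mass and membrane-permeability phenotypes are per cents of healthy-nucleus cells.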

[1] = 12 h, 1 µM, compound concentration 1 uM
[2] = 12 h, 10 µM, compound concentration 10 uM
[3] = 24 h, 1 µM, compound concentration 1 uM
[4] = 24 h, 10 µM, compound concentration 10 uM
[5] = 48 h, 1 µM, compound concentration 1 uM
[6] = 48 h, 10 µM, compound concentration 10 uM

CC(N)C1CCC(C(=O)Nc2ccncc2)CC1 (stereo not drawn)
Population Apoptotic (%) [1]: 33.33% and 18.75% | Population Fragmented Nuclei (%) [1]: 1.02% and 1.57% | Population Healthy Nuclei (%) [1]: 90.39% and 81.68% | Population Hoechst High Intensity Objects (%) [1]: 0% | Population Membrane Permeable-Phenotype (%) [1]: 0.68% and 1.28% | Population Mitochondria Different-Phenotype (%) [1]: 0.68% and 3.21% | Population Mitotic Cells (%) [1]: 66.67% and 81.25% | Population Normal (%) [1]: 100% | Population Pyknosed Nuclei (%) [1]: 8.59% and 16.75% | Population Tubulin-Different-Phenotype (%) [1]: 0.23% and 0.64% | Total Cell Count [1]: 489 and 191 | Population Apoptotic (%) [2]: 31.03% and 27.78% | Population Fragmented Nuclei (%) [2]: 0.73% and 1.2% | Population Healthy Nuclei (%) [2]: 92.2% and 87.95% | Population Hoechst High Intensity Objects (%) [2]: 0% | Population Membrane Permeable-Phenotype (%) [2]: 1.32% and 1.37% | Population Mitochondria Different-Phenotype (%) [2]: 0% and 11.64% | Population Mitotic Cells (%) [2]: 68.97% and 72.22% | Population Normal (%) [2]: 100% | Population Pyknosed Nuclei (%) [2]: 7.07% and 10.84% | Population Tubulin-Different-Phenotype (%) [2]: 0.79% and 0.68% | Total Cell Count [2]: 410 and 166 | Population Apoptotic (%) [3]: 41.18% and 41.67% | Population Fragmented Nuclei (%) [3]: 2.2% and 3.47% | Population Healthy Nuclei (%) [3]: 90.32% and 87.26% | Population Hoechst High Intensity Objects (%) [3]: 0% | Population Membrane Permeable-Phenotype (%) [3]: 0.65% and 1.33% | Population Mitochondria Different-Phenotype (%) [3]: 0.16% and 3.1% | Population Mitotic Cells (%) [3]: 58.82% and 58.33% | Population Normal (%) [3]: 100% | Population Pyknosed Nuclei (%) [3]: 7.48% and 9.27% | Population Tubulin-Different-Phenotype (%) [3]: 0.81% and 0.88% | Total Cell Count [3]: 682 and 259 | Population Apoptotic (%) [4]: 32.08% and 28.57% | Population Fragmented Nuclei (%) [4]: 1.38% and 0% | Population Healthy Nuclei (%) [4]: 89.48% and 85.29% | Population Hoechst High Intensity Objects (%) [4]: 0% | Population Membrane Permeable-Phenotype (%) [4]: 0.19% and 1.48% | Population Mitochondria Different-Phenotype (%) [4]: 0.19% and 6.9% | Population Mitotic Cells (%) [4]: 67.92% and 71.43% | Population Normal (%) [4]: 100% | Population Pyknosed Nuclei (%) [4]: 9.14% and 14.71% | Population Tubulin-Different-Phenotype (%) [4]: 0.19% and 0.49% | Total Cell Count [4]: 580 and 238 | Population Apoptotic (%) [5]: 48.51% and 53.33% | Population Fragmented Nuclei (%) [5]: 2.96% and 2.17% | Population Healthy Nuclei (%) [5]: 89.37% and 88.07% | Population Hoechst High Intensity Objects (%) [5]: 0% | Population Membrane Permeable-Phenotype (%) [5]: 1.02% and 1.48% | Population Mitochondria Different-Phenotype (%) [5]: 0.08% and 2.46% | Population Mitotic Cells (%) [5]: 51.49% and 46.67% | Population Normal (%) [5]: 100% | Population Pyknosed Nuclei (%) [5]: 7.67% and 9.76% | Population Tubulin-Different-Phenotype (%) [5]: 0.51% and 0.25% | Total Cell Count [5]: 1317 and 461 | Population Apoptotic (%) [6]: 45.33% and 46.15% | Population Fragmented Nuclei (%) [6]: 3.3% and 1% | Population Healthy Nuclei (%) [6]: 89.84% and 86% | Population Hoechst High Intensity Objects (%) [6]: 0.18% and 0% | Population Membrane Permeable-Phenotype (%) [6]: 0.82% and 1.45% | Population Mitochondria Different-Phenotype (%) [6]: 0.1% and 4.94% | Population Mitotic Cells (%) [6]: 54.67% and 53.85% | Population Normal (%) [6]: 99.82% and 100% | Population Pyknosed Nuclei (%) [6]: 6.87% and 13% | Population Tubulin-Different-Phenotype (%) [6]: 0.1% and 0.29% | Total Cell Count [6]: 1094 and 400

Cl.N=C(N)NC(=O)Cc1c(Cl)cccc1Cl [GUANFACINE HYDROCHLORIDE]
Population Apoptotic (%) [1]: 80% and 100% | Population Fragmented Nuclei (%) [1]: 28% and 20% | Population Healthy Nuclei (%) [1]: 55% and 72% | Population Hoechst High Intensity Objects (%) [1]: 4% and 2% | Population Membrane Permeable-Phenotype (%) [1]: 5% and 8% | Population Mitochondria Different-Phenotype (%) [1]: 1% and 2% | Population Mitotic Cells (%) [1]: 19% and 0% | Population Normal (%) [1]: 95% and 97% | Population Pyknosed Nuclei (%) [1]: 16% and 7% | Population Tubulin-Different-Phenotype (%) [1]: 2% and 6% | Total Cell Count [1]: 165 and 129 | Population Apoptotic (%) [2]: 87% and 77% | Population Fragmented Nuclei (%) [2]: 27% and 18% | Population Healthy Nuclei (%) [2]: 61% and 74% | Population Hoechst High Intensity Objects (%) [2]: 1% | Population Membrane Permeable-Phenotype (%) [2]: 10% and 12% | Population Mitochondria Different-Phenotype (%) [2]: 3% and 7% | Population Mitotic Cells (%) [2]: 12% and 22% | Population Normal (%) [2]: 98% | Population Pyknosed Nuclei (%) [2]: 11% and 7% | Population Tubulin-Different-Phenotype (%) [2]: 7% and 10% | Total Cell Count [2]: 280 and 130 | Population Apoptotic (%) [3]: 75% and 83% | Population Fragmented Nuclei (%) [3]: 32% and 18% | Population Healthy Nuclei (%) [3]: 56% and 74% | Population Hoechst High Intensity Objects (%) [3]: 3% and 0% | Population Membrane Permeable-Phenotype (%) [3]: 5% and 8% | Population Mitochondria Different-Phenotype (%) [3]: 3% and 4% | Population Mitotic Cells (%) [3]: 25% and 16% | Population Normal (%) [3]: 96% and 99% | Population Pyknosed Nuclei (%) [3]: 10% and 7% | Population Tubulin-Different-Phenotype (%) [3]: 2% and 5% | Total Cell Count [3]: 194 and 160 | Population Apoptotic (%) [4]: 84% and 83% | Population Fragmented Nuclei (%) [4]: 25% and 15% | Population Healthy Nuclei (%) [4]: 64% and 76% | Population Hoechst High Intensity Objects (%) [4]: 0% and 2% | Population Membrane Permeable-Phenotype (%) [4]: 9% and 10% | Population Mitochondria Different-Phenotype (%) [4]: 2% and 4% | Population Mitotic Cells (%) [4]: 15% and 16% | Population Normal (%) [4]: 99% and 97% | Population Pyknosed Nuclei (%) [4]: 9% and 7% | Population Tubulin-Different-Phenotype (%) [4]: 4% and 5% | Total Cell Count [4]: 326 and 160 | Population Apoptotic (%) [5]: 89% and 90% | Population Fragmented Nuclei (%) [5]: 28% and 16% | Population Healthy Nuclei (%) [5]: 60% and 73% | Population Hoechst High Intensity Objects (%) [5]: 2% and 3% | Population Membrane Permeable-Phenotype (%) [5]: 4% and 8% | Population Mitochondria Different-Phenotype (%) [5]: 3% and 4% | Population Mitotic Cells (%) [5]: 10% and 9% | Population Normal (%) [5]: 97% and 96% | Population Pyknosed Nuclei (%) [5]: 10% | Population Tubulin-Different-Phenotype (%) [5]: 3% and 6% | Total Cell Count [5]: 262 and 217 | Population Apoptotic (%) [6]: 90% and 95% | Population Fragmented Nuclei (%) [6]: 21% and 14% | Population Healthy Nuclei (%) [6]: 68% and 74% | Population Hoechst High Intensity Objects (%) [6]: 2% and 1% | Population Membrane Permeable-Phenotype (%) [6]: 8% and 10% | Population Mitochondria Different-Phenotype (%) [6]: 3% and 1% | Population Mitotic Cells (%) [6]: 9% and 4% | Population Normal (%) [6]: 97% and 98% | Population Pyknosed Nuclei (%) [6]: 10% and 11% | Population Tubulin-Different-Phenotype (%) [6]: 4% and 3% | Total Cell Count [6]: 440 and 213

CCCCC[C@H](O)/C=C/[C@H]1[C@H](O)CC(=O)[C@@H]1CCCCCCC(=O)O [ALPROSTADIL]
Population Apoptotic (%) [1]: 100% and 77% | Population Fragmented Nuclei (%) [1]: 31% and 11% | Population Healthy Nuclei (%) [1]: 62% and 81% | Population Hoechst High Intensity Objects (%) [1]: 1% and 0% | Population Membrane Permeable-Phenotype (%) [1]: 4% and 9% | Population Mitochondria Different-Phenotype (%) [1]: 2% and 5% | Population Mitotic Cells (%) [1]: 0% and 22% | Population Normal (%) [1]: 98% and 100% | Population Pyknosed Nuclei (%) [1]: 6% | Population Tubulin-Different-Phenotype (%) [1]: 2% and 6% | Total Cell Count [1]: 219 and 132 | Population Apoptotic (%) [2]: 71% and 77% | Population Fragmented Nuclei (%) [2]: 23% and 15% | Population Healthy Nuclei (%) [2]: 69% and 75% | Population Hoechst High Intensity Objects (%) [2]: 1% and 2% | Population Membrane Permeable-Phenotype (%) [2]: 1% and 5% | Population Mitochondria Different-Phenotype (%) [2]: 0% and 3% | Population Mitotic Cells (%) [2]: 28% and 22% | Population Normal (%) [2]: 98% and 97% | Population Pyknosed Nuclei (%) [2]: 6% and 8% | Population Tubulin-Different-Phenotype (%) [2]: 0% and 5% | Total Cell Count [2]: 222 and 104 | Population Apoptotic (%) [3]: 91% and 87% | Population Fragmented Nuclei (%) [3]: 25% and 14% | Population Healthy Nuclei (%) [3]: 65% and 75% | Population Hoechst High Intensity Objects (%) [3]: 1% and 0% | Population Membrane Permeable-Phenotype (%) [3]: 5% and 8% | Population Mitochondria Different-Phenotype (%) [3]: 2% and 4% | Population Mitotic Cells (%) [3]: 8% and 12% | Population Normal (%) [3]: 98% and 99% | Population Pyknosed Nuclei (%) [3]: 9% | Population Tubulin-Different-Phenotype (%) [3]: 3% | Total Cell Count [3]: 263 and 166 | Population Apoptotic (%) [4]: 94% and 100% | Population Fragmented Nuclei (%) [4]: 19% and 12% | Population Healthy Nuclei (%) [4]: 74% and 76% | Population Hoechst High Intensity Objects (%) [4]: 1% and 0% | Population Membrane Permeable-Phenotype (%) [4]: 5% and 4% | Population Mitochondria Different-Phenotype (%) [4]: 0% and 2% | Population Mitotic Cells (%) [4]: 5% and 0% | Population Normal (%) [4]: 98% and 99% | Population Pyknosed Nuclei (%) [4]: 6% and 10% | Population Tubulin-Different-Phenotype (%) [4]: 3% and 1% | Total Cell Count [4]: 271 and 131 | Population Apoptotic (%) [5]: 87% and 95% | Population Fragmented Nuclei (%) [5]: 22% and 18% | Population Healthy Nuclei (%) [5]: 68% and 71% | Population Hoechst High Intensity Objects (%) [5]: 2% and 3% | Population Membrane Permeable-Phenotype (%) [5]: 4% and 6% | Population Mitochondria Different-Phenotype (%) [5]: 2% and 5% | Population Mitotic Cells (%) [5]: 12% and 4% | Population Normal (%) [5]: 97% and 96% | Population Pyknosed Nuclei (%) [5]: 9% | Population Tubulin-Different-Phenotype (%) [5]: 2% and 6% | Total Cell Count [5]: 367 and 236 | Population Apoptotic (%) [6]: 88% and 100% | Population Fragmented Nuclei (%) [6]: 13% and 11% | Population Healthy Nuclei (%) [6]: 76% and 77% | Population Hoechst High Intensity Objects (%) [6]: 0% and 2% | Population Membrane Permeable-Phenotype (%) [6]: 4% and 6% | Population Mitochondria Different-Phenotype (%) [6]: 0% and 1% | Population Mitotic Cells (%) [6]: 11% and 0% | Population Normal (%) [6]: 99% and 97% | Population Pyknosed Nuclei (%) [6]: 10% | Population Tubulin-Different-Phenotype (%) [6]: 3% and 4% | Total Cell Count [6]: 362 and 165
